# Reference: ChEMBL document CHEMBL1126142, “Potential antitumor agents. 64. Synthesis and antitumor evaluation of dibenzo[1,4]dioxin-1-carboxamides: a new class of weakly binding DNA-intercalating agents” (J Med Chem, 1992)
# pIC50: −log10 of the molar value. The source made the active and inactive calls. The calls are words filed in the database; no cut-off is given here.
# Assays:
# [1] = Cytotoxicity measured on wild-type P388 murine leukemia cells; type: functional, cell-based; settings: Mus musculus
# Summary of the method: (§1)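 A 96-well plate growth-inhibition assay in culture was run with full dose-response curves. IC50 was the drug concentration (μM) reducing cell growth to 50% of untreated controls. Values are means of three determinations. The P388/AMSA subline carries a structurally altered topoisomerase II.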
# [2] = test system: P388; test: In vivo percentage increase in lifespan with compound after treating wild-type P388 murine leukemia cells with optimal dose; Not active; type: functional, organism-based; settings: Mus musculus
# [3] = Lipophilicity (Rm); type: physicochemical; settings: AMSA internal standard
# Summary of the method: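 Relative lipophilicity (Rm) was determined chromatographically using 4'-(9-acridinylamino)methanesulfonanilide (AMSA) as internal standard.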
# [4] = In vivo the optimal dose administered intraperitoneally to wild-type P388 murine leukemia cells; type: functional, Mus musculus
# Summary of the method: (§2)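 Mice received 10^6 tumor cells intraperitoneally. After 24 h, drug was given ip as a solution in 0.1 mL 30% v/v EtOH/water on days 1, 5 and 9. The optimal dose is expressed as mg/kg per day. Groups were 6 mice, with tests in duplicate.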
# [5] = test system: Nucleic Acid; test: Binding constant to poly[d(A-T)] by displacement of ethidium bromide; type: nucleic-acid assay
# [6] = test system: P388; test: Inhibitory activity against P388 murine leukemia cell which is topoisomerase II enzyme and resistant to classical topo II Inhibitors; type: functional, cell-based; settings: Mus musculus; summary of the method: as §1
# [7] = test system: P388; test: Inhibitory activity against mutant murine leukemia cell line P388/AMSA; type: functional, cell-based; settings: Mus musculus; summary of the method: as §1
# [8] = Percentage increase in lifespan with compound after treating wild-type P388 murine leukemia cells with optimal dose; type: functional, Mus musculus
# Summary of the method: (§3)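 Mice bearing wild-type P388 leukemia, 10^6 cells inoculated intraperitoneally; drug given ip in 0.1 mL 30% v/v EtOH/water on days 1, 5 and 9, starting 24 h after inoculation. ILS = percentage increase in lifespan of treated over untreated tumor-bearing mice at the optimal dose (mg/kg per day); >20% counted significant. Groups of 6 mice, tests in duplicate.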
# [9] = In vivo optimal dose administered intraperitoneally to wild-type P388 murine leukemia cells; type: functional, Mus musculus; summary of the method: as §2
# [10] = In vivo percentage increase in lifespan with compound after treating wild-type P388 murine leukemia cells with optimal dose; type: functional, Mus musculus; summary of the method: as §3
Structure (SMILES),Rm [3],Log K [5],pIC50 [6],pIC50 [1],ILS [2],OD [4] [mg/kg],pIC50 [7],ILS [8] [%],OD [9] [mg/kg],ILS [10] [%]
CN(C)CCNC(=O)c1ccc2c(c1)Oc1ccc(C(=O)NCCN(C)C)cc1O2,-1.21,6.81,–,< 5.00,inactive,225,–,–,–,–
CN(C)CCNC(=O)c1cc([N+](=O)[O-])cc2c1Oc1ccccc1O2,-0.16,5.37,–,5.77,inactive,225,–,–,–,–
Cc1cccc2c1Oc1c(cccc1C(=O)NCCN(C)C)O2,0.09,5.28,–,6.60,–,100,5.11,144,–,–
CN(C)CCNC(=O)c1ccc2c(c1)Oc1ccccc1O2,0.11,4.84,–,5.24,inactive,150,–,–,–,–
CN(C)CCNC(=O)c1cccc2c1Oc1c(Cl)cccc1O2,-0.01,5.48,–,6.64,–,100,5.59,106,–,–
CN(C)CCNC(=O)c1cccc2c1Oc1cc([N+](=O)[O-])ccc1O2,-0.14,5.64,–,5.43,–,150,–,96,–,–
CN(C)CCNC(=O)c1cccc2c1Oc1c(Br)cccc1O2,-0.01,5.23,–,6.68,–,100,6.14,154,–,–
CN(C)CCNC(=O)c1cccc2c1Oc1ccccc1O2,0.01,5.05,–,5.52,–,–,5.74,–,150,76
CN(C)CCCCNC(=O)c1cccc2c1Oc1ccccc1O2,0.13,4.9,–,< 4.70,inactive,–,–,–,150,–
CN(C)CCNC(=O)c1cccc2c1Oc1cc(Cl)c(Cl)cc1O2,0.25,–,6.08,5.29,inactive,150,–,–,–,–
COc1cccc2c1Oc1c(cccc1C(=O)NCCN(C)C)O2,-0.02,5.55,–,6.42,–,45,6.28,45,–,–
CN(C)CCNC(=O)c1cccc2c1Oc1ccc([N+](=O)[O-])cc1O2,-0.14,5.64,–,5.22,–,150,–,96,–,–

# Now from value to molecule, other results behind:
Rm [3],Log K [5],pIC50 [6],Structure (SMILES),pIC50 [1],ILS [2],OD [4] [mg/kg],pIC50 [7],ILS [8] [%],OD [9] [mg/kg],ILS [10] [%]
-0.19,5.18,–,COc1cccc2c1Oc1cccc(C(=O)NCCN(C)C)c1O2,5.80,inactive,100,–,–,–,–
-0.2,5.06,–,CN(C)CCNC(=O)c1cccc2c1Oc1cccc([N+](=O)[O-])c1O2,5.60,inactive,150,–,–,–,–
-0.38,–,6.03,CN(C)CCNC(=O)c1cccc2c1Oc1ncccc1O2,6.08,inactive,65,–,–,–,–
0.18,5.34,–,CN(C)CCNC(=O)c1cccc2c1Oc1ccc(Br)cc1O2,5.72,inactive,100,–,–,–,–
0.14,5.26,–,Cc1cccc2c1Oc1cccc(C(=O)NCCN(C)C)c1O2,5.68,inactive,45,–,–,–,–
0.1,5.11,–,CN(C)CCNC(=O)c1cccc2c1Oc1ccc(Cl)cc1O2,5.80,inactive,100,–,–,–,–
0.21,5.15,–,CN(C)CCNC(=O)c1cccc2c1Oc1cccc(Cl)c1O2,5.89,inactive,100,–,–,–,–
0.18,5.35,–,CN(C)CCNC(=O)c1cccc2c1Oc1cc(Br)ccc1O2,5.52,inactive,150,–,–,–,–
-0.68,4.48,–,CN(C)CCNC(=O)c1cccc2c1Oc1c(cccc1C(=O)NCCN(C)C)O2,6.14,inactive,100,–,–,–,–
-0.28,5.11,–,CN(C)CCNC(=O)c1cccc2c1Oc1c(cccc1[N+](=O)[O-])O2,7.49,inactive,20,6.35,–,–,–
-0.49,4.73,–,CN(C)CCNC(=O)c1cccc2c1Oc1cccnc1O2,5.10,inactive,100,–,–,–,–
0.2,5.11,–,Cc1ccc2c(c1)Oc1cccc(C(=O)NCCN(C)C)c1O2,5.48,inactive,45,–,–,–,–
